Experimental data: ChEMBL document CHEMBL1921714, “Discovery of aminobenzyloxyarylamides as κ opioid receptor selective antagonists: application to preclinical development of a κ opioid receptor antagonist receptor occupancy tracer” (J Med Chem, 2011)
Activity calls are given as the source filed them. The rule behind the calls is not given here.

Columns and labels:
[1] = molecular target: T1, Delta-type opioid receptor (Homo sapiens, UniProt P41143); experiment: Agonist activity at human opioid delta receptor expressed in HEK293 cells assessed as stimulation of [35S]-GTPgammaS binding at 10 uM; assay type: functional, cell-based
Procedure, shortened: (§1)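 Agonist mode: membranes from CHO (κ, μ) or HEK293 (δ) cells expressing cloned human receptors, no agonist added, tested at up to 10 μM. [35S]GTP-γ-S (0.5 nM final) binding in HEPES pH 7.4, MgCl2, NaCl, EDTA, DTT, 200 μM GDP. Read by WGA SPA beads after 2 h (δ) or 4 h (κ, μ) at room temperature, then 4 °C overnight.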

[2] = molecular target: T2, Kappa-type opioid receptor (Homo sapiens, UniProt P41145); experiment: Displacement of [3H]diprenorphine from human opioid kappa receptor expressed in CHO cells after 120 mins by scintillation counting; assay type: cell-based
Procedure, shortened: (§2)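 11-point curves, 0.01 nM–1 μM final. 120 min at 22 °C, then filtration and scintillation counting. Nonspecific binding set by 10 μM naltrexone. Four-parameter IC50; Ki by Cheng–Prusoff.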

Mu-type opioid receptor [3] = molecular target: T3, Mu-type opioid receptor (Homo sapiens, UniProt P35372); experiment: Displacement of [3H]diprenorphine from human opioid mu receptor expressed in CHO cells after 120 mins by scintillation counting; assay type: cell-based; procedure, shortened: as §2
CHO [4] = experiment: Selectivity ratio of Ki for human opioid mu receptor expressed in CHO cells to Ki for human opioid kappa receptor expressed in CHO cells; assay type: cell-based
[5] = molecular target: T1, Delta-type opioid receptor; experiment: Displacement of [3H]diprenorphine from human opioid delta receptor expressed in HEK293 cells after 120 mins by scintillation counting; assay type: cell-based; procedure, shortened: as §2
HEK293 [6] = experiment: Selectivity ratio of Kb for human opioid delta receptor expressed in HEK293 cells to Kb for human opioid kappa receptor expressed in CHO cells; assay type: cell-based
Procedure, shortened: (§3)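 Kb ratios from antagonist [35S]GTP-γ-S SPA on CHO (κ, μ) or HEK293 (δ) membranes. Agonists at about 80% maximal: U69,593 300 nM (κ), DAMGO 1 μM (μ), DPDPE 30 nM (δ). 11-point curves, top 1 or 10 μM. Nonspecific binding: NorBNI, naltrexone or naltriben, each 10 μM. Kb = IC50/(1+D/EC50); geometric means with SEM.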

[7] = molecular target: T1, Delta-type opioid receptor; experiment: Antagonist activity at human opioid delta receptor expressed in HEK293 cells assessed as inhibition of DPDPE-induced [35S]GTP-gamma-S binding after 4 hrs by scintillation counting; assay type: functional, cell-based
CHO [8] = experiment: Selectivity ratio of Kb for human opioid mu receptor expressed in CHO cells to Kb for human opioid kappa receptor expressed in CHO cells; assay type: cell-based; procedure, shortened: as §3
[9] = molecular target: T2, Kappa-type opioid receptor; experiment: Antagonist activity at human opioid kappa receptor expressed in CHO cells assessed as inhibition of U69593-induced [35S]GTP-gamma-S binding after 4 hrs by scintillation counting; assay type: functional, cell-based
HEK293 [10] = experiment: Selectivity ratio of Ki for human opioid delta receptor expressed in HEK293 cells to Ki for human opioid kappa receptor expressed in CHO cells; assay type: cell-based
Mu-type opioid receptor [11] = molecular target: T3, Mu-type opioid receptor; experiment: Antagonist activity at human opioid mu receptor expressed in CHO cells assessed as inhibition of DAMGO-induced [35S]GTP-gamma-S binding after 4 hrs by scintillation counting; assay type: functional, cell-based
Mu-type opioid receptor [12] = molecular target: T3, Mu-type opioid receptor; experiment: Agonist activity at human opioid mu receptor expressed in CHO cells assessed as stimulation of [35S]-GTPgammaS binding at 10 uM; assay type: functional, cell-based; procedure, shortened: as §1
[13] = molecular target: T2, Kappa-type opioid receptor; experiment: Agonist activity at human opioid kappa receptor expressed in CHO cells assessed as stimulation of [35S]-GTPgammaS binding at 10 uM; assay type: functional, cell-based; procedure, shortened: as §1
Striatum [14] = experiment: Drug uptake in rat striatum at 3 ug/kg, iv measured after 40 mins by LC/MS-MS analysis; assay type: ADME, organism-based; details: in vivo, 0.003 mg/kg
Procedure, shortened: (§4)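 Groups of four rats received a single iv tracer dose and were killed 20 or 40 min later. Striatum was weighed, homogenized in 4 volumes acetonitrile/0.1% formic acid and centrifuged. The supernatant was diluted and analysed by LC/MS/MS against standards spiked into naive rat brain. %SUV = tissue amount/injected dose × 100.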

Striatum [15] = experiment: Drug uptake in rat striatum at 1.5 ug/kg, iv measured after 40 mins by LC/MS-MS analysis; assay type: ADME, organism-based; details: in vivo, 0.0015 mg/kg
Procedure, shortened: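 Groups of four rats received a single iv tracer dose and were killed 20 or 40 min later. Striatum was weighed, sonicated in 4 volumes of acetonitrile with 0.1% formic acid, and centrifuged. The supernatant was diluted with water and analysed by C18 LC/MS/MS (precursor-to-product ion transition) against standards spiked into naive rat brain. %SUV = (tissue amount / injected dose) × 100.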

Nucleic Acid [16] = experiment: Ratio of drug uptake in striatum to cerebellum in rat at 1.5 ug/kg, iv measured after 40 mins by LC/MS/MS analysis; assay type: ADME, organism-based; details: in vivo, 0.0015 mg/kg
Procedure, shortened: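 Rats (groups of four) given a single iv tracer dose, killed 20 or 40 min later. Striatum and cerebellum weighed, homogenised by ultrasonic probe in four volumes acetonitrile with 0.1% formic acid, centrifuged, supernatant diluted with water. Read-out is LC/MS/MS on C18 column monitoring precursor-to-product transitions, quantified against standards spiked into untreated rat brain. Binding potential = (striatum/cerebellum) − 1.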

Nucleic Acid [17] = experiment: Ratio of drug uptake in striatum to cerebellum in rat at 30 ug/kg, iv measured after 40 mins by LC/MS/MS analysis; assay type: ADME, organism-based; details: in vivo, 0.03 mg/kg
Procedure, shortened: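 Groups of four rats were given iv tracer and killed 20 or 40 min after dosing. Striatum (total binding) and cerebellum (nonspecific, null region) were extracted in acetonitrile/0.1% formic acid and quantified by LC/MS/MS. Binding potential was calculated as (striatum/cerebellum concentration) − 1.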

Striatum [18] = experiment: Drug uptake in rat striatum at 30 ug/kg, iv measured after 40 mins by LC/MS-MS analysis; assay type: ADME, organism-based; details: in vivo, 0.03 mg/kg; procedure, shortened: as §4

T1 sequence (P41143 whole entry): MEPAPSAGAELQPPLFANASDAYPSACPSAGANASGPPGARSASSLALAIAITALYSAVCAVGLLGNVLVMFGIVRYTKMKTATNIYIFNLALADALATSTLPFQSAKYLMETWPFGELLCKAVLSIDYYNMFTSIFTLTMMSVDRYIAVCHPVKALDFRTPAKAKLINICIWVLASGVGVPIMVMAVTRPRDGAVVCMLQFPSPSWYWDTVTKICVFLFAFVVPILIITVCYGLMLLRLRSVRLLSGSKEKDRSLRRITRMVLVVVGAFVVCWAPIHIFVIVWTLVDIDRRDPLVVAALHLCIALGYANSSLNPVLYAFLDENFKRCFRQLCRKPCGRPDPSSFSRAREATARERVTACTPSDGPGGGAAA
T2 sequence (P41145 whole entry): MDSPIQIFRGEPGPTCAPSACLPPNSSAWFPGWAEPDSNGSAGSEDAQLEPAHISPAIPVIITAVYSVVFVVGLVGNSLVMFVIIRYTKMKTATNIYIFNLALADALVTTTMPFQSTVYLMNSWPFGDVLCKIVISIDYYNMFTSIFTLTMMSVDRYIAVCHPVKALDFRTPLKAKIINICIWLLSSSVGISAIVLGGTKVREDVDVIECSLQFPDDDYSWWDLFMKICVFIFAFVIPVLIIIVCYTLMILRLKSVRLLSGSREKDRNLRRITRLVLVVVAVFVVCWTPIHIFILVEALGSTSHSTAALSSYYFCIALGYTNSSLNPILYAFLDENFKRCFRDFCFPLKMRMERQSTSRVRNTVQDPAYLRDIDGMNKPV
T3 sequence (P35372 whole entry): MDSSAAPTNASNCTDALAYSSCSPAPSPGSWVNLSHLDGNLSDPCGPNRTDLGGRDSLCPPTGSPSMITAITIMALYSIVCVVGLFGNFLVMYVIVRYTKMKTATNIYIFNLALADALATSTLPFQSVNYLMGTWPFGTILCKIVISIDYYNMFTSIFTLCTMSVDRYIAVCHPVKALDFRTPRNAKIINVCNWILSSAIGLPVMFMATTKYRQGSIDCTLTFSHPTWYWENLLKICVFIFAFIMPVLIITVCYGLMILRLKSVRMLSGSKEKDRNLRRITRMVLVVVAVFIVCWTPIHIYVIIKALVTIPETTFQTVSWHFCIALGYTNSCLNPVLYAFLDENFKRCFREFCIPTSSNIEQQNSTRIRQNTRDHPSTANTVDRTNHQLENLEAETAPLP

Structure (SMILES)	Activity [1]	Ki [2] [nM]	Ki (Mu-type opioid receptor [3]) [nM]	Ratio Ki (CHO [4])	Ki [5] [nM]	Ratio (HEK293 [6])	Kb [7] [nM]	Ratio (CHO [8])	Kb [9] [nM]	Ratio Ki (HEK293 [10])	Kb (Mu-type opioid receptor [11]) [nM]	Activity (Mu-type opioid receptor [12])	Activity [13]	SUV (Striatum [14]) [%]	SUV (Striatum [15]) [%]	Ratio (Nucleic Acid [16])	Ratio (Nucleic Acid [17])	SUV (Striatum [18]) [%]
CC(C)[C@@H](CN1CC[C@@](C)(c2cccc(O)c2)[C@@H](C)C1)NC(=O)[C@H]1Cc2ccc(O)cc2CN1C	inactive	0.153	30.8	201	> 500	3820	619	69	0.162	> 3200	11.2	inactive	inactive	23				
NC(=O)c1ccc(Oc2ccc(CNCc3ccccc3)cc2)nc1	inactive	1.78	2.43	1	27.6	14	60.3	1	4.33	16	3.8	inactive	inactive					
Cc1cc(C)cc([C@H]2CCCN2Cc2ccc(Oc3ccc(C(N)=O)cc3F)cc2)c1	inactive	14	101	7	165	5	220	2	44.8	12	69.6	inactive	inactive					
COC(=O)N1CCN(C(=O)Cc2ccc(Cl)c(Cl)c2)[C@H](CN2CCCC2)C1	inactive	0.502	34.7	69	422					841		inactive	inactive		50	1.5		
CC(C)[C@@H](CN1CC[C@@](C)(c2cccc(O)c2)[C@@H](C)C1)NC(=O)[C@H]1Cc2ccc(O)cc2CN1	inactive											inactive	inactive					
Oc1ccc2c3c1O[C@H]1c4[nH]c5c(c4C[C@@]4(O)[C@@H](C2)N(CC2CC2)CC[C@]314)C[C@@]1(O)[C@H]2Cc3ccc(O)c4c3[C@@]1(CCN2CC1CC1)[C@H]5O4	inactive											inactive	inactive					
NC(=O)c1ccc(Oc2ccc(CN3CCCC3c3cccnc3)cc2)nc1 (racemic)	inactive	1.49	39.6	27	> 500	69	407	19	5.89	> 330	110	inactive	inactive				2.2	13
NC(=O)c1ccc(Oc2ccc(CN3CCCC3c3cccc(F)c3)cc2)c(F)c1 (racemic)	inactive	0.617	41.1	67	187	149	525	18	3.52	303	63.5	inactive	inactive					
NC(=O)c1ccc(Oc2ccc(CN3CCCC3c3cccnc3)cc2)c(Cl)c1 (racemic)	inactive	0.622	31.5	51	251					404		inactive	inactive					
